Assay results as given in paper PMC6697164 (Cancer discovery, 2019).

Experiments:
TET2 [1] = experiment: Total TET activity; type: cell-based, human; settings: inhibitor 10 nM for 1 hr prior to FLT3L stimulation for 30 minutes; CD34+ stem/early progenitors; three biological replicates
In short: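 Healthy-donor CD34+ cells, CliniMACS-purified, cultured 4 days in IMDM, 20% human serum, TPO/FLT3L/IL-3/IL-6 (20 ng/mL each), SCF 100 ng/mL. Cytokine-washed, held 4 hrs in IMDM/1% BSA, inhibitor 1 hr, then FLT3L (100 ng/ml) 30 min. Nuclear lysates (Bradford-normalised) on 5-mC-coated wells, 5-hmC detected fluorometrically. Standard curve 0–2 ng, ng/min/mg. Unstimulated and stimulated controls; mean ± SEM, three biological replicates.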

TET2 [2] = experiment: TET2 activity and 5-hmC levels upon TPO or G-CSF stimulation; type: cell-based; settings: Fig. S1A-D
In short: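 Total TET activity was measured in nuclear lysates, with protein quantified by Bradford assay, using a fluorescence ELISA in which plate-coated 5-mC substrate is converted to 5-hmC and detected with an anti-5-hmC antibody. 5-hmC content was measured on 200 ng DNA per assay and expressed as a percentage of total DNA.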

Row | Molecule | Effect on FLT3L-stimulated TET2 activity (TET2 [1]) | 5hm-C levels upon cytokine stimulation (TET2 [2]) | TET2 activity upon cytokine stimulation (TET2 [2])
1 | CC(C)(C)c1cc(NC(=O)Nc2ccc(-c3cn4c(n3)sc3cc(OCCN5CCOCC5)ccc34)cc2)no1 [AC2220] | Inhibition of TET2 activity | – | –
2 | CNC(=O)c1cc(Oc2ccc(NC(=O)Nc3ccc(Cl)c(C(F)(F)F)c3)cc2)ccn1 [Sorafenib] | Inhibition of TET2 activity | – | –
3 | TPO: cytokine thrombopoietin | – | increased | increased
4 | G-CSF: cytokine granulocyte colony stimulation factor (protein, UniProt P09919 31-207, looked up) Granulocyte …: TPLGPASSLPQSFLLKCLEQVRKIQGDGAALQEKLVSECATYKLCHPEELVLLGHSLGIPWAPLSSCPSQALQLAGCLSQLHSGLFLYQGLLQALEGISPELGPTLDTLQLDVADFATTIWQQMEELGMAPALQPTQGAMPAFASAFQRRAGGVLVASHLQSFLEVSYRVLRHLAQP | – | increased | increased
